The test system of one assay is Rattus norvegicus. The experiment in a line: […] percent activity of doxorubicin was determined as augmentation of normal oxygen uptake by fresh rat liver microsomes used as measure of redox activity. The class given is functional. On the set-up: concentration or dose not given beside the values.
Another assay relates to L1210. The experiment in a line: Antileukemic cytotoxicity was evaluated for the compound against L1210 leukemia. Type of assay: functional. The note with it: Mus musculus, read-out: ID50 (the source's name). The method in brief: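 L1210 cells grown in McCoy's 5A with glutamine, HCO3-, antibiotics and 10% heat-inactivated horse serum, 37 °C, humidified 95:5 air/CO2. Seeded at 10^5 cells/mL; drug added at 10, 1, 0.1 or 0.01 μg/mL final. Cell concentration counted by Coulter Counter after 72 h; ID50 taken as concentration giving 50% growth inhibition.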

Converted amounts (≈) assume the structure as drawn.

In the case of `CC(=O)[C@@H]1Cc2c(c(O)cc3c(=O)c4ccccc4oc23)[C@@H](OC2C[C@@H](NC(=O)C(F)(F)F)[C@@H](OC(=O)c3ccc([N+](=O)[O-])cc3)C(C)O2)C1` (some centres not stated), the Activity in the assay on Rattus norvegicus came to 6%. Further, the IC50 with L1210 is 10 µg/mL (≈ 14.3 µM).

`CC(=O)[C@]1(O)Cc2c(c(O)cc3c(=O)c4ccccc4oc23)[C@@H](OC2C[C@@H](NC(=O)C(F)(F)F)[C@@H](OC(=O)c3ccc([N+](=O)[O-])cc3)C(C)O2)C1` (some centres not stated) registered an Activity in the assay with Rattus norvegicus of 10%. Also, in the assay on L1210, the IC50 came to 8 µg/mL (≈ 11.2 µM).

Consider `CC(=O)[C@]1(O)Cc2c(c(O)cc3c(=O)c4ccccc4oc23)[C@@H](OC2C[C@@H](NC(=O)C(F)(F)F)[C@@H](O)C(C)O2)C1` (some centres not stated), for which, in the assay on Rattus norvegicus, the Activity stood at 3%. The IC50 in the assay with L1210 was above 10 µg/mL.

For `CC(=O)[C@@H]1Cc2c(c(O)cc3c(=O)c4ccccc4oc23)[C@@H](OC2C[C@@H](NC(=O)C(F)(F)F)[C@@H](O)C(C)O2)C1` (some centres not stated), the Activity with Rattus norvegicus is 6%. The IC50 with L1210 was determined as 10 µg/mL (≈ 18.2 µM).

`CC(=O)OCC1OC(O[C@H]2C[C@H](C(C)=O)Cc3c2c(O)cc2c(=O)c4ccccc4oc32)[C@@H](NC(=O)C(F)(F)F)C(OC(C)=O)[C@H]1OC(C)=O` (some centres not stated) yielded an Activity with Rattus norvegicus of 4%. Also, the IC50 in the assay on L1210 was above 10 µg/mL.

On to `CC(=O)[C@@H]1Cc2c(c(O)cc3c(=O)c4ccccc4oc23)[C@@H](OC2C[C@@H](N)[C@@H](O)C(C)O2)C1` (some centres not stated), for which the Activity with Rattus norvegicus was 10%. Also, in the assay with L1210, the IC50 was 8 µg/mL (≈ 17.6 µM).

(Values after ChEMBL document CHEMBL1123270, “10-Acetyl-10-hydroxyxantho[2,3-f]tetralin 8-glycosides as angular chromophore analogues of anthracyclines: synthesis, redox properties, microsomal oxygen consumption, and antileukemic evaluation” (1986).)
